The structures appear in SMILES notation. Some results are limits rather than exact numbers.

The IC50 is the midpoint of a concentration-inhibition curve.

Experiment [1] is described as follows: (§1) Inhibition of TNF-alpha-induced NF-kappaB transcriptional activation in human HepG2 cells preincubated for 1 hr followed by TNF-alpha challenge measured after 1 hr by luciferase reporter gene assay. The experiment is classed as cell-based. In short, it runs like this:
(§2)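 HepG2 cells were transfected with an NF-κB-responsive firefly luciferase reporter plasmid (minimal CMV promoter plus tandem NF-κB response elements) and stimulated with 10 ng/mL TNFα. Compounds were tested across a concentration range, with a DMSO vehicle control and sulfasalazine (1.0 µM) as positive control. Luciferase activity was read out, data are mean ± SD (n = 3), and IC50 was derived from the dose–response.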
In general terms: In a reporter assay the amount or activity of a reporter protein is the signal.

Experiment [2] relates to HepG2. The experiment can be described thus: Inhibition of TNF-alpha-induced COX2 mRNA expression in human HepG2 cells preincubated for 1 hr followed by TNF-alpha challenge measured after 6 hrs by RT-PCR analysis. The experiment is classed as functional, cell-based.
Experiment [3] has as its system HepG2. The experiment is described as §1. The experiment is classed as cell-based. Put shortly:
as §2

For experiment [4], the system named is HepG2. Description: Inhibition of TNF-alpha-induced iNOS mRNA expression in human HepG2 cells preincubated for 1 hr followed by TNF-alpha challenge measured after 6 hrs by RT-PCR analysis. The experiment is classed as functional, cell-based.

Regarding `O=C(O)c1cc(/N=N/c2ccc(S(=O)(=O)Nc3ccccn3)cc2)ccc1O` [SULFASALAZINE], the midpoint of inhibition in experiment [1], the IC50, lay at 0.9 µM.
On the same count and under the same terms, then `C=C1CO[C@H]2/C=C(\C)CC[C@@H](O)[C@@](C)(O)C/C=C/[C@@](C)(O)CC[C@@]12O`, with greater than 20 µM.
For `C/C1=C\[C@@H]2O[C@@H](O)[C@@]3(C)O[C@@]23CC/C(C)=C/CC[C@](C)(O)[C@@H](O)CC1`, the inhibition entry with HepG2 [2], in the experiment with HepG2 [3] and in the experiment on HepG2 [4] was “Dose-dependent effect” in each case. In experiment [1], the IC50 was 6.3 µM.
Take `C/C1=C\[C@@H]2O[C@@H](O)[C@@]3(C)O[C@@]23CC/C(C)=C/CC[C@](C)(O)[C@H](O)CC1`: the inhibition result with HepG2 [2], in the experiment on HepG2 [3] and with HepG2 [4] was “Dose-dependent effect” throughout. Besides, in experiment [1], the IC50 was 6.63 µM.
With `C=C1CO[C@H]2/C=C(\C)CC[C@@H](O)[C@@](C)(O)C/C=C/[C@](C)(O)CC[C@@]12O`, in experiment [1], the half-maximal inhibitory concentration (IC50) was greater than 20 µM.

Source of the values: ChEMBL document CHEMBL3098021, “New anti-inflammatory cembranoid diterpenoids from the Vietnamese soft coral Lobophytum crassum” (Bioorg Med Chem Lett, 2014).
